# Measured values as given in the array DNA melting data of Ke et al. (doi:10.1101/2024.01.08.574731).
# Assays:
# [1] = melting temperature; fluorescence melt of hairpins on a sequencing array, two-state fit, raised by 9.35 °C to match UV melts; conditions: sodium 0.088 M
# Summary of the method: (§1)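 Two-state fits, bootstrapped, provided melting temperature and folding enthalpy from Cy3 fluorescence normalised to pre-quench Cy3 and to control constructs. Library hairpins with annealed Cy3 and quencher oligos were imaged on a sequenced MiSeq flow cell in 50 mM Na-HEPES pH 8.0, 25 mM NaCl, at 2.5 °C intervals up to 60 °C. Four replicates were combined with inverse-variance weighting. A 9.35 °C upward shift was applied to fitted temperatures to match UV melts.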
# [2] = folding enthalpy; higher = less favourable; fluorescence melt of hairpins on a sequencing array, two-state fit; conditions: sodium 0.088 M
# Summary of the method: as §1
Sequence,Tm [1],folding enthalpy [2]
GGGTCGGGAAACCGGCTC (.(.(((....))).).),47.9 °C,-21.1 kcal/mol
GATCAGCTAACTGATC ((((((....)))))),49.7 °C,-40 kcal/mol
GATCGTACCGACGATC ((((((....)))))),53.4 °C,-53.3 kcal/mol
GTCGTTGGAAACAGTGAC (((..((....))..))),32.4 °C,-13.5 kcal/mol
GATCAGGTCACTGATC ((((((....)))))),59.4 °C,-45.8 kcal/mol
GCCTGCGAAAGCATGGC ((((((....))).))),65.8 °C,-30.8 kcal/mol
GGCTTCGAAAGAAATGCC ((((((....)))..))),38.5 °C,-25.3 kcal/mol
GCTCCGCGAAAGCGCTGC ((..(((....)))..)),37.4 °C,-12.3 kcal/mol
GATCTAAGAGTAGATC ((((((....)))))),37.1 °C,-14.9 kcal/mol
GATCATGGAAACACGATC ((((.((....)).)))),33.8 °C,-22.9 kcal/mol
GATCGTCTCTACGATC ((((((....)))))),54.5 °C,-38.4 kcal/mol
GATCAGGGCCCTGATC ((((((....)))))),60.3 °C,-58.9 kcal/mol
GGTATCGAAAGATGCACC ((((((....)))..))),33.9 °C,-16.1 kcal/mol
GGGTTGGGAAACCAACCC (((((((....))))))),69.3 °C,-32.3 kcal/mol
GCCTTCCGAAAGGATGGC (((.(((....))).))),62 °C,-42.1 kcal/mol
GATCAGTAGGCTGATC ((((((....)))))),52.4 °C,-42.3 kcal/mol
GATCGAGAGCTCGATC ((((((....)))))),51.8 °C,-36.5 kcal/mol
GCTCCCGGAAACGGGGGC ((.((((....)))).)),68.5 °C,-26.7 kcal/mol
GCTTTGCGAAAGCCACGC ((.(.((....)).).)),37 °C,-10.4 kcal/mol
GGGGTTGGAAACAACCTC (.(((((....))))).),52.5 °C,-31.5 kcal/mol
GTTCCAGGAAACTGGGAC ((.((((....)))).)),49.3 °C,-27.6 kcal/mol
GACAAAGGAAACTTTGTC (((((((....))))))),53.9 °C,-43.8 kcal/mol
GTGGGGGGAAACCCTCGC (.(.(((....))).).),40.8 °C,-17.2 kcal/mol

Sequence,Tm [1],folding enthalpy [2]
CGGTGGAAACACCG (((((....))))),68 °C,-26.1 kcal/mol
GATCGTGCGTACGATC ((((((....)))))),55 °C,-39.5 kcal/mol
GTCACCCGAAAGGGCGAC (((.(((....))).))),58.9 °C,-35.7 kcal/mol
GTCAAGCGAAAGCTGAC (((.(((....)))))),58.6 °C,-25.6 kcal/mol
GAACGTGGAAACATGTTC ((((.((....)).)))),47.2 °C,-36.2 kcal/mol
GGCATATCGAAAGATGCC (((..(((....)))))),50.1 °C,-29 kcal/mol
GGTACGGGAAACCGTGTC (..((((....))))..),35.3 °C,-14.1 kcal/mol
GATAGCGAAAGCTATATC ((((((....)))..))),46.6 °C,-14.3 kcal/mol
GGACCTGGAAACAGGTTC (.(((((....))))).),52.7 °C,-27.5 kcal/mol
GCAAATGGAAACATTCGC ((.((((....)))).)),38.4 °C,-28.5 kcal/mol
CGAACGGAAACGTCCTCG ((((((....)))..))),26.2 °C,-11.4 kcal/mol
GATCCCCACAGGGATC ((((((....)))))),66.4 °C,-23 kcal/mol
GTTAAGGGAAACCTTGAC ((.((((....)))).)),37.4 °C,-29.3 kcal/mol
CGTTGGAAACAACG (((((....))))),52.9 °C,-30.3 kcal/mol
GCGTTCTCACGC ((((....)))),50.6 °C,-25.9 kcal/mol
GCACAGCGAAAGCTAAGC ((..(((....)))..)),40.4 °C,-12.1 kcal/mol
GATCACCGGGTGATC ((((((...)))))),55 °C,-30.8 kcal/mol
GGTTGCCGAAAGGCCACC (((.(((....))).))),52.6 °C,-26.6 kcal/mol
GGACTAGAAATAGTCC ((((((....)))))),52.9 °C,-33 kcal/mol
GATCCTGCCAGGATC ((((((...)))))),56.6 °C,-34.7 kcal/mol
GCAATTCGAAAGAACTGC (((.(((....))).))),43.4 °C,-31.4 kcal/mol
GACCAACCGAAAGGTGTC (((..(((....)))))),35.5 °C,-13 kcal/mol
GCTTGCGAAAGCACGAGC ((((((....)))..))),46.9 °C,-15.9 kcal/mol

Sequence,Tm [1],folding enthalpy [2]
GTTCCTCGAAAGAGAAC (((.(((....)))))),36.3 °C,-24.1 kcal/mol
GTGTACGAAAGTAAACAC ((((((....)))..))),42.6 °C,-25.1 kcal/mol
GCAAGGCGAAAGCCCGGC ((..(((....)))..)),45.9 °C,-17.4 kcal/mol
GATCCAGAAGTGGATC ((((((....)))))),52.1 °C,-35.5 kcal/mol
GAGGCCGAAAGGCGGCTC ((((((....)))..))),55.9 °C,-12.8 kcal/mol
GGACGAGGAAACTCGTTC (.(((((....))))).),51.6 °C,-32.5 kcal/mol
GACAAAACGAAAGTTGTC (((..(((....)))))),39.3 °C,-24.8 kcal/mol
GTTCCAGGAAACTGAAAC (((.(((....))).))),30.4 °C,-19.4 kcal/mol
GATCTGGAGCCAGATC ((((((....)))))),49.5 °C,-37.6 kcal/mol
GATCCATTGATGGATC ((((((....)))))),53.5 °C,-40.5 kcal/mol
GATCCTAAGCAGGATC ((((((....)))))),52.9 °C,-29.9 kcal/mol
GAAGTCCGAAAGGATTC (((.(((....)))))),33.8 °C,-14.1 kcal/mol
GGGCAGACGAAAGTCCCC (((..(((....)))))),42.9 °C,-16.8 kcal/mol
GCGGCAGGAAACCGCCGC (((((.(....).))))),69.3 °C,-30.6 kcal/mol
GATCATCTCAATGATC ((((((....)))))),48.9 °C,-41.6 kcal/mol
GATCCGCCTCCGGATC ((((((....)))))),56.1 °C,-34.5 kcal/mol
GTCCGTGGAAACGCGGAC (((((.(....).))))),62.2 °C,-39.8 kcal/mol
GAGGTCGCGAAAGCGCTC (((..(((....)))))),35.1 °C,-9.53 kcal/mol
GTATGTGCGAAAGCATAC (((..(((....)))))),35 °C,-11.7 kcal/mol
GATCTAGCAATAGATC ((((((....)))))),47.6 °C,-39.6 kcal/mol
GATCAAAATTTTGATC ((((((....)))))),48.3 °C,-40.1 kcal/mol
GACGCAGGAAACTACGTC ((((.((....)).)))),43.5 °C,-26.6 kcal/mol
GTTCACGAAAGTGTCAAC ((((((....)))..))),28.6 °C,-10.7 kcal/mol
